Marks after values point to notes of the source that are not given here.
Tests used:
[1] = system: SKBR-3 cells; assay: Cytotoxicity by MTT assay; format: cell-based; details: Homo sapiens, SK-BR-3
Summary of the method: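 SKBR-3 cells were grown in McCoy's 5A with 10% FBS, penicillin and streptomycin at 37°C under 5% CO2. Test compound was applied over a dose range in a time-dependent MTT assay. Growth inhibition was expressed as a percentage relative to controls, and IC50 was derived from the dose response.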

[2] = system: SKBR-3 cells; assay: Apoptosis study by annexin V FITC; format: cell-based, human; details: SKBR3 cells, 24 hrs, at respective IC50
Summary of the method: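 SKBR-3 cells seeded at 1×10^5 cells per well in McCoy's medium at 37°C and exposed to test compound for 24 hrs. Cells were then trypsinized, pelleted at 3000 rpm for 3 mins and PBS-washed. They were stained with FITC-annexin V plus propidium iodide, and the apoptotic fraction was quantified by flow cytometry.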

[3] = system: SKBR-3 cells; assay: Cell cycle distribution analysis; format: cell-based, human; details: 24 hrs, at respective IC50
Summary of the method: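 After 24 hrs of exposure to test compound (SKBR-3 seeded at 1×10^5 cells per well), cells were collected and washed thrice in sterile PBS pH 7.4. They were fixed in chilled 70% ethanol and stained with propidium iodide (20 µg/mL) for 30 mins. DNA content was acquired over 15,000 events per sample, and phase distribution was compared with untreated control.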

[4] = system: MCF-7 cells; assay: Cell cycle distribution analysis; format: cell-based, human; details: 24 hrs, at respective IC50
[5] = Pharmacokinetic study; format: in vivo, BALB/c mice
[6] = Cardiac toxicity study; format: in vivo, female BALB/c mice; details: BALB/c mice
Summary of the method: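 Female BALB/c mice (~25 g, n=3 per group) received three consecutive IV injections totalling […] DOX, given as free drug or drug-equivalent nanoparticles. Controls were untreated/saline and blank nanoparticles. Weight was recorded every 48 hrs, and […] was taken under light anaesthesia 14 days after the last dose. Hearts were then excised and weighed, and SOD was kit-assayed in heart homogenate (ice-cold PBS, 10 mL/g).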

[7] = system: SKBR-3 tumor; assay: In vivo therapeutic study on tumor-bearing xenograft mice; parameters: species or system athymic nude mice; details: for average tumor volume: three IV doses of DOX 3 mg/kg on alternate days
Summary of the method: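 Athymic nude mice (CAnN.Cg-Foxn, 6 weeks, ~20 g) were inoculated subcutaneously in the left rear flank with 1×10^7 SKBR-3 cells in 200 μL medium. At 100–150 mm3, groups of three received IV saline or test compound, three doses of DOX 3 mg/kg equivalent on alternate days. Tumours were caliper-measured, body weight was monitored, and excised tumours were weighed after sacrifice (mean ± SD, n=3).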

[8] = BALB/c, mouse, plasma, iv, 10 mg/kg
[9] = plasma DOX, IV bolus, 10 mg/kg DOX or equivalent, BALB/c mice

COc1cccc2c1C(=O)c1c(O)c3c(c(O)c1C2=O)C[C@@](O)(C(=O)CO)C[C@@H]3O[C@H]1C[C@H](N)[C@H](O)[C@H](C)O1 [DOX, (7S, 9S)-7-[(2R, 4S, 5S, 6S)-4-amino-5-hydroxy-6-methyloxan-2-yl]oxy-6,9,11-trihydroxy-9-(2-hydroxyacetyl)-4-methoxy-8,10-dihydro-7H-tetracene-5,12-dione]
IC50 [1]: 14.1 µM
extent of apoptosis [2]: 19.6%
cell-arrest in S-phase [3]: 22%
cell-arrest in S-phase [4]: 8%
AUC(0-inf) [5, 8]: 2930 ± 205 ng·h/mL
AUC(0-t) [5, 8]: 2880 ± 199 ng·h/mL
Cmax [5, 8]: 911 ± 50.5 ng/mL
MRT inf [5, 8]: 18.2 ± 0.86 h
MRT last [5, 8]: 16.2 ± 0.99 h
Tmax [5, 8]: 0.25 ± 0.021 h
Vd [5, 8]: 61.9 ± 4.8 L/kg
clearance [5, 8]: 56.7 mL/min/kg
half-life [5, 8]: 17.9 ± 2.1 h
AUMCinf [5, 9]: 53,296.5±2600 hrs.hrs.ng/mL
AUMClast [5, 9]: 46,707.8±2202.6 hrs.hrs.ng/mL
Heart weight ([6]; 2 weeks after final dosing): 0.1420 ± 0.025 g
LV fractional shortening ([6]; 14 days after last dose): significant decrease
histopathology of heart sections ([6]; hematoxylin and eosin staining): Remarkable changes in degradation in cardiac muscle with vacuolization and edema of the cells
% SOD ([6]; heart homogenate, 2 weeks after final dosing): 34.02±4.5^a,b %
Average tumor weights of the excised tumors ([7]; at the terminal experiment, SKBR-3 tumor, three IV doses of DOX 3 mg/kg): 0.424 ± 0.06 g
average tumor volume ([7]; day 15, SKBR-3 tumor): 500 mm^3
average tumor volume ([7]; day 25, SKBR-3 tumor): 1790 mm^3

— PMC6790403 (International Journal of Nanomedicine, 2019)
